SENP8 block-1 = blocks human SENP8 cleavage of Nedd8 substrate; AID 602440; Q96LD8; inhibition, % at 20 µM; recombinant SENP8, Nedd8 substrate fluorescence; 360,000 compounds, 0.64% hits; in the data active = inhibition mostly above about 40%, no sharp cut-off; inactive = mostly below about 27%
Target sequence (Q96LD8 whole entry, looked up): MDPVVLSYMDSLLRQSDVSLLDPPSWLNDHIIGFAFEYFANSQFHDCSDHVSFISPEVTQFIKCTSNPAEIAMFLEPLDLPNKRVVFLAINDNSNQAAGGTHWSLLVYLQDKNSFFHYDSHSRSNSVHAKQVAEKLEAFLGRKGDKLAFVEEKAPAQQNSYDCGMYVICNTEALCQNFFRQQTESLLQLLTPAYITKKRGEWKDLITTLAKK
SENP8 block-2 = inhibitors of human SENP8 protease; Q96LD8; inhibition, % at 10 µM; 330,000 compounds, 1.2% hits; purified SENP8, Z-RLRGG-aminoluciferin cleavage, luminescence; AID 2540; in the data active = inhibition above about 50%
Apaf1 inhib = human Apaf-1 inhibition. inhibition, % at 20 µM. reconstituted apoptosome caspase-3 activity, DEVD-Rh110 fluorescence. 330,000 compounds, 0.71% hits; active = inhibition of at least 40% at 20 µM;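 also: plate controls were DMSO wells for no effect and DEVD-CHO caspase inhibitor wells for full effect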
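Assay system – apoptosome proteins · Medium – Hepes buffer, pH 7.5 · Also added – cytochrome c with DEVD-Rh110 · Timing – 30 min compound preincubation, 50 min activation, room temperature · Detection – Rh110 fluorescence, excitation 480 nm, emission 540 nm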
SENP6 block = SENP6 protease inhibition; Recombinant SENP6 catalytic domain, aminoluciferin luminescence; inhibition, % at 10 µM; 330,000 compounds, 1.8% hits; AID 2599;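 active = inhibition above about 50% at the single tested dose, limit read from the data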;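 also: plate controls were DMSO wells with enzyme for no effect and DMSO wells lacking enzyme for full effect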
UBC13 polyUb = human UBC13 polyubiquitination inhibition. P61088. UBC13 polyubiquitin chain formation, TR-FRET. inhibition, % at 20 µM. 330,000 compounds, 0.47% hits. AID 485273; in the data active = inhibition above about 45%, passing the limit was not always enough
SENP7 block = SENP7 protease inhibition; inhibition, % at 5 µM; Q9BQF6; AID 434973; 330,000 compounds, 1.5% hits; recombinant SENP7, Z-RLRGG-aminoluciferin luminescence, 40 min;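 active = inhibition above about 50% at the single test dose, limit read from the data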;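 also: plate controls were DMSO with enzyme for no effect and no enzyme buffer wells for full effect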
Target sequence (Q9BQF6 706-1050 limits assumed): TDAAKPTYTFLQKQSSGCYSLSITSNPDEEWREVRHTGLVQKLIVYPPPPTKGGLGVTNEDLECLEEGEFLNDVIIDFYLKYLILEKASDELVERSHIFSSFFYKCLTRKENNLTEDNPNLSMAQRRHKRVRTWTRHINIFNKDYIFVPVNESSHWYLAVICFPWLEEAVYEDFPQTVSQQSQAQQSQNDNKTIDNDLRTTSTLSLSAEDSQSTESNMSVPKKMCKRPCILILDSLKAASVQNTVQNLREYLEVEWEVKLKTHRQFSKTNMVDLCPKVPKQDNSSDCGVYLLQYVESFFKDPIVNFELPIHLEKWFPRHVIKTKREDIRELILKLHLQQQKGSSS
* = called active by the depositor; i = inactive; / = not tested or not shown. Only some compounds are listed: those with a hit (about 3% of all), similar ones and a draw of the others.

SMILES	SENP8 block-1	SENP8 block-2	Apaf1 inhib	SENP6 block	UBC13 polyUb	SENP7 block
Nc1n[nH]c(-c2ccccc2)n1	19.0	-3.8	0.6	-18.5	-3.8	-1.8
C#CCOCCOCCOCCNc1nc(N2CCN(C(=O)[C@H]([C@@H](C)CC)n3cc([C@@H](N)CC(C)C)nn3)CC2)nc(N2CCN(C(=O)[C@H](CCCCN)n3cc([C@@H](N)CC(C)C)nn3)CC2)n1	/	0.9	-1.2	-5.1	54.9*	-2.4
COc1ccc(-n2c(C)c([N+](=O)[O-])c3ccc(O)c(CN(C)C)c32)cc1	42.5*	-9.7	18.7	-12.4	-17.8	-7.8
Oc1ccc(/C=N/N=C(c2ccccc2)c2ccccc2)c(O)c1O	33.5*	/	/	/	/	/
COc1ccc(OC)c(-c2nc(C(=O)NC3CCN(Cc4ccccc4)CC3)cc3c2[nH]c2ccccc23)c1	-219.4	-6.0	38.0	-12.6	13.7	-1.7
N#CC(C#N)=Cc1cnc(N2CCN(c3ccccc3)CC2)s1	39.4	-1.6	11.4	-24.5	-2.1	-2.6
C#CCOCCOCCOCCNc1nc(N2CCN(C(=O)Cn3cc(CCCCN)nn3)CC2)nc(N2CCN(C(=O)Cn3cc(CCCCN)nn3)CC2)n1	30.5	-0.2	11.4	3.1	25.5	9.8
N#C/C(=N\Nc1ccc(S(=O)(=O)N2CCCCC2)cc1)C(N)=S	44.9*	-2.2	-1.8	0.7	-33.6	0.8
O=c1c(O)c(-c2ccc(O)c(O)c2)oc2cc(O)cc(O)c12	33.0*	27.7	18.8	53.0*	17.3	2.6
O=C1c2[nH]nc(-c3ccccc3O)c2C(c2ccc(F)cc2)N1Cc1ccco1 (centres undefined)	18.1	-15.5	29.7	-17.9	-5.6	-8.5
Cc1nc(Nc2ccccc2)sc1C(=O)c1ccccc1	-19.9	-8.5	2.5	-6.8	1.7	4.6
Cc1ccc2ccccc2c1C(O)c1ncc(-c2ccccc2F)[nH]1 (centres undefined)	8.8	/	/	/	/	/
CN(C)/C=C1/C(=O)N(c2ccc([N+](=O)[O-])cc2)N=C1c1ccccc1	/	96.1*	10.1	101.5*	-17.1	97.2*
CCOc1ccc(/C=C2/SC(=S)N(n3c(C)ccc3C)C2=O)cc1	40.7*	-3.5	17.7	2.1	-3.0	-6.6
N#CC(C#N)=NNc1ccc(S(=O)(=O)N2CCCC2)cc1	47.3*	-8.9	-0.1	1.8	-14.5	-3.4
O=C(NNc1ccc([N+](=O)[O-])cn1)Nc1ccc(N=Nc2ccccc2)cc1	48.1*	/	/	/	/	/
CCOC(=O)CSc1nc(=O)n2ccccc2n1	-16.3	0.8	-4.3	15.4	-2.8	1.0
COc1cccc(OC)c1-c1nn2c(-c3cc(-c4ccccc4)n[nH]3)nnc2s1	19.2	13.1	53.1*	-101.0	25.2	13.8
COC1C=CC=C(C)C(=O)NC2=CC(=O)C(N)=C(CC(C)CC(OC)C(O)C(C)C=C(C)C1OC(N)=O)C2=O (centres undefined)	57.2*	/	/	/	/	/
Cc1ccccc1CN(C)C(C)C(=O)Nc1ccccc1F (centres undefined)	-0.9	-2.7	18.5	-17.1	-7.7	-2.0
CC(C)C[C@H](NC(=O)N1CC(=O)Nc2ccccc21)C(=O)N1CCC(C(=O)O)CC1	4.5	4.4	-6.7	7.0	4.8	3.1
Fc1ccc(N/N=C/c2ccncc2)c(F)c1	1.4	44.3	8.3	58.5*	-11.2	30.5
COc1ccc(C(=O)Nc2nc3cc4c(cc3s2)OCO4)c(OC)c1	-403.4	-5.8	-14.1	-10.2	35.8	-9.8
COC(=O)[C@]12CCCCC=C1N(Cc1cccc3ccccc13)C(=O)[C@H](CC(=O)NCCCCc1ccccc1)C2	9.0	/	/	/	/	/
C#CCOCCOCCOCCNc1nc(N2CCN(C(=O)[C@H](CCCCN)n3cc([C@@H](N)CO)nn3)CC2)nc(N2CCN(C(=O)[C@H](Cc3cc4ccccc4[nH]3)n3cc([C@@H](N)CC(C)C)nn3)CC2)n1	/	6.3	-6.1	3.1	99.7*	-0.4
SMILES	SENP8 block-1	SENP8 block-2	Apaf1 inhib	SENP6 block	UBC13 polyUb	SENP7 block
C#CCOCCOCCOCCNc1nc(N2CCN(C(=O)[C@H](CCCCN)n3cc([C@@H](N)CO)nn3)CC2)nc(N2CCN(C(=O)[C@H](Cc3cc4ccccc4[nH]3)n3cc([C@@H](N)CO)nn3)CC2)n1	/	-2.8	-1.8	-20.4	109.6*	1.6
Cc1nc2ccccc2cc1C(=O)N/N=C/c1ccco1	16.8	-14.3	-7.0	-8.7	-11.5	-11.2
Oc1ccc(C2Nc3cccc4cccc(c34)N2)c(O)c1	44.8*	-4.6	22.2	4.7	-4.8	3.1
CC1=C(C(=O)OCCC#N)C(c2cc3c(cc2Br)OCO3)NC(=O)N1 (centres undefined)	17.7	-0.6	3.5	8.2	-5.0	4.9
O=C(CCCN1C(=O)C(c2ccccc2)Oc2cccnc21)NCCc1ccc(Cl)cc1 (centres undefined)	-0.3	-6.2	14.5	-1.5	-2.6	-3.8
CN(C)c1ccc(C=c2c3cc([N+](=O)[O-])ccc3n3c2cc(-c2ccccc2)[n+]3C)cc1	51.0*	/	/	/	/	/
COC1=CC(=O)c2c(ccc3ncnc(N)c23)C1=O	83.7*	/	/	/	/	/
COc1ccc(NC(=O)CS(=O)CC(=O)Nc2ccc(OC)c(OC)c2)cc1 (centres undefined)	25.8	-2.6	1.4	-11.3	-10.2	-0.9
CCOC(=O)c1c(SCCN2CCCC2)n(-c2ccccc2)c(=S)n(-c2ccccc2)c1=O	9.0	/	/	/	/	/
Cc1cccc(CN2C(=O)/C(=C\c3ccc(C(=O)NCCCN4CCN(C)CC4)cc3)Oc3ccccc32)c1	-365.4	-16.3	52.5*	-25.0	67.8*	-8.9
O=C(NC(=O)c1ccccc1)Nc1ccccn1	2.6	93.6*	11.3	98.8*	-1.1	99.8*
S=C(Nc1cccc(Cl)c1)NC1CCCCC1	27.1	-15.9	9.3	-18.9	-1.2	-2.8
O=C1N/C(=N/O)S/C1=C/c1cccc([N+](=O)[O-])c1	30.3	18.6	5.8	57.4*	-15.8	12.8
COc1ccc(C(=O)Nc2ccc(NS(=O)(=O)c3ccccc3)cc2)cc1OC	30.4	4.1	-24.1	7.6	15.1	0.9
Cc1cc(C(=O)NNC(=O)C(C)NS(=O)(=O)c2ccccc2F)c(C)o1 (centres undefined)	-3.1	-15.0	1.2	10.6	-5.3	-0.2
CC(C)CC(=O)N1CCN(c2ccc([N+](=O)[O-])c(NCc3ccccc3)c2)CC1	53.6*	-4.2	20.1	-11.9	-14.6	2.8
O=C(c1ccccc1)n1ccc(-c2cnc(-c3ccccc3)s2)n1	i	67.5*	-0.2	56.6*	18.3	90.1*
O=C(O)c1ccc(N=NNc2cccc([N+](=O)[O-])c2)cc1	40.2*	95.6*	0.4	94.9*	-4.8	98.2*
CC(Oc1ccccc1)C(=O)N1CCN(c2ccc(N3CCOCC3)nn2)CC1 (centres undefined)	-447.0	-5.9	-2.6	-16.4	11.4	14.8
COc1ccccc1C(=O)NCCC(=O)N(C)CC(=O)Nc1ccc(Cl)cc1	2.3	5.6	-0.5	-0.2	5.1	0.8
O=C(COC(=O)c1ccc(O)cc1O)N=c1sccn1Cc1ccccc1Cl	15.0	-20.4	24.5	-9.7	11.1	-6.8
Cc1ccc2c(c1)-n1c(nc3cc(Cl)ccc3c1=O)C(Cc1ccccc1)NC2=O (centres undefined)	/	4.1	10.9	-13.1	15.6	-5.6
CCn1cc(/C=C(\NC(=O)c2ccc(OC)cc2)C(=O)N2CCOCC2)c2ccccc21	-68.5	-13.3	10.3	-16.4	-14.0	-10.4
Cc1nn(-c2ccccc2)c(C)c1/C=N/NC(=O)CSc1nnc(SCc2ccccc2Cl)s1	5.2	60.8*	7.2	70.6*	13.3	27.4
